Source: ChEMBL document CHEMBL5046294, “Rational Design, Chemical Syntheses, and Biological Evaluations of Peripherally Selective Mu Opioid Receptor Ligands as Potential Opioid Induced Constipation Treatment” (J Med Chem, 2022)
pEC50, pKi: −log10 of the molar value. Active and inactive are the calls of the source.

How the values were obtained:
[1] = system: Mus musculus; experiment: Antinociceptive activity against sc dosed Swiss Webster mouse model assessed as effect on morphine induced antinociception by measuring tail withdrawal latency from warm water incubated for 5 mins followed by morphine addition measured after 20 mins by warm water tail immersion assay; assay type: functional; details: time 25.0 min
Procedure, shortened: (§1)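 Male Swiss Webster mice, 5–8 weeks, 25–35 g, 6 per group. Tail immersed (distal third) in water at 56 ± 0.1 °C. Mice included only with baseline latency 2–4 s. Compound 10 mg/kg s.c.; in the challenge arm it was given 5 min before morphine 10 mg/kg s.c. Latency read 20 min after injection, 10-s cutoff. %MPE = (test − control)/(10 − control) × 100. Dunnett-corrected one-way ANOVA.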

[2] = target: Kappa-type opioid receptor (Mus musculus, UniProt P33534); experiment: Binding affinity to mouse kappa opioid receptor expressed in CHO cells in presence of U50488 incubated for 1.5 hrs by competitive radioligand binding assay; assay type: cell-based
Procedure, shortened: (§2)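 Competition binding. Membranes (30 μg protein) from CHO cells with mouse MOR or KOR, or human DOR. Incubated with radioligand and varying test concentrations in TME buffer, pH 7.4, 1.5 h at 30 °C. Filtration harvest. Nonspecific binding defined with 5 μM naltrexone (MOR), U50,488 (KOR) or SNC80 (DOR). IC₅₀ by nonlinear regression, converted to Ki by Cheng-Prusoff. Selectivity ratios taken from these Ki values. At least three independent experiments.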

[3] = target: T1, Mu-type opioid receptor (Mus musculus, UniProt P42866); experiment: Antagonist activity at mouse mu opioid receptor expressed in CHO cell membrane assessed as reduction in DAMGO-induced […]-GTPgammaS binding incubated for 1.5 hrs by liquid scintillation counting method; assay type: functional, cell membranes
[4] = target: Delta-type opioid receptor (Homo sapiens, UniProt P41143); experiment: Binding affinity to human delta opioid receptor in presence of SNC80 incubated for 1.5 hrs by competitive radioligand binding assay; procedure, shortened: as §2
[5] = Selectivity index, ratio of Ki for binding affinity to human delta opioid receptor to Ki for binding affinity to mouse mu opioid receptor; procedure, shortened: as §2
[6] = system: Mus musculus; experiment: Antinociceptive activity against Swiss Webster mouse assessed as tail withdrawal latency from warm water by measuring maximum possible effect at 10 mg/kg, sc measured after 20 mins by warm water tail immersion assay; assay type: functional; procedure, shortened: as §1
[7] = target: T1, Mu-type opioid receptor; experiment: Binding affinity to mouse mu opioid receptor expressed in CHO cells in presence of naltrexone incubated for 1.5 hrs by competitive radioligand binding assay; assay type: cell-based; procedure, shortened: as §2
[8] = species: Mus musculus; experiment: Selectivity index, ratio of Ki for binding affinity to mouse kappa opioid receptor to Ki for binding affinity to mouse mu opioid receptor; procedure, shortened: as §2
[9] = target: Mu-type opioid receptor (Mus musculus) (UniProt P42866); experiment: Antagonist activity at mouse mu opioid receptor expressed in CHO cell membrane assessed as reduction in DAMGO-induced […]-GTPgammaS binding by measuring maximal efficacy incubated for 1.5 hrs by liquid scintillation counting method relative to control; assay type: functional, cell membranes
Procedure, shortened: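 [³⁵S]GTPγS binding. Membranes (10 μg protein) from CHO cells expressing MOR, KOR or DOR. Buffer TME (50 mM Tris, 3 mM MgCl₂, 0.2 mM EGTA, pH 7.4) with 100 mM NaCl, 20 μM GDP and 0.1 nM [³⁵S]GTPγS. Test compound at varying concentrations. Incubation 1.5 h at 30 °C. Nonspecific binding with 20 μM unlabeled GTPγS. Reference full agonist at 3 μM: DAMGO (MOR), U50488H (KOR), SNC80 (DOR). Filtration, then scintillation counting. Duplicates, at least three repeats.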

[10] = system: Mus musculus; experiment: Gastroprokinetic activity in Swiss Webster mouse assessed as stimulation of gastrointestinal motility by measuring time required to defecation of red fecal pellet at 10 mg/kg, po incubated for 5 mins followed by morphine addition at 10 mg/kg and measured after 20 mins by carmine red dye assay; assay type: functional; details: time 25 min
Procedure, shortened: (§3)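 Male Swiss Webster mice, 5–6 per group, housed singly. Compound or vehicle given s.c. or by oral gavage 5 min before morphine (10 or 5 mg/kg) or vehicle. 20 min after morphine, 0.2 mL of 6% carmine red in 0.5% CMC given orally (time 0). Time to first red pellet recorded, 6-h cutoff. Dunnett-corrected one-way ANOVA.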

[11] = system: Mus musculus; experiment: Gastroprokinetic activity in Swiss Webster mouse assessed as stimulation of gastrointestinal motility by measuring time required to defecation of red fecal pellet at 10 mg/kg, sc incubated for 5 mins followed by morphine addition at 10 mg/kg and measured after 20 mins by carmine red dye assay; assay type: functional; details: time 25 min; procedure, shortened: as §3
[12] = system: Mus musculus; experiment: Reversal of morphine induced constipation in Swiss Webster mouse at 10 mg/kg, po for 5 mins followed by morphine addition measured after 20 mins by carmine red dye assay relative to control; assay type: functional; details: time 25 min; procedure, shortened: as §3

SMILES: O=C(CCc1cc[nH]n1)N[C@H]1CC[C@@]2(O)[C@H]3Cc4ccc(O)c5c4[C@@]2(CCN3CC2CC2)[C@H]1O5
- Activity [1]: inactive
- pKi [2]: 8.56
- pEC50 [3]: 8.37
- pKi [4]: 6.66
- Ratio Ki [5]: 433
- Activity [6]: inactive
- pKi [7]: 9.30
- Ratio Ki [8]: 6
- Emax [9]: 22.2%

SMILES: O=C(Cc1ncc[nH]1)N[C@H]1CC[C@@]2(O)[C@H]3Cc4ccc(O)c5c4[C@@]2(CCN3CC2CC2)[C@H]1O5
- pKi [2]: 8.46
- pEC50 [3]: 8.74
- pKi [4]: 7.75
- Ratio Ki [5]: 21
- MPE [6]: 36.9%
- pKi [7]: 9.08
- Ratio Ki [8]: 4
- Emax [9]: 19.2%

SMILES: O=C(CCc1cn[nH]c1)N[C@@H]1CC[C@@]2(O)[C@H]3Cc4ccc(O)c5c4[C@@]2(CCN3CC2CC2)[C@H]1O5
- Activity [1]: inactive
- pKi [2]: 7.91
- pEC50 [3]: 8.37
- pKi [4]: 7.01
- Ratio Ki [5]: 322
- Activity [6]: inactive
- pKi [7]: 9.52
- Ratio Ki [8]: 40
- Emax [9]: 10.7%

SMILES: O=C(Cc1cnc[nH]1)N[C@@H]1CC[C@@]2(O)[C@H]3Cc4ccc(O)c5c4[C@@]2(CCN3CC2CC2)[C@H]1O5
- Activity [1]: inactive
- pKi [2]: 8.32
- pEC50 [3]: 8.33
- pKi [4]: 7.13
- Ratio Ki [5]: 91
- Activity [6]: inactive
- pKi [7]: 9.09
- Ratio Ki [8]: 6
- Emax [9]: 20.9%

SMILES: O=C(Cc1cn[nH]c1)N[C@@H]1CC[C@@]2(O)[C@H]3Cc4ccc(O)c5c4[C@@]2(CCN3CC2CC2)[C@H]1O5
- Activity [1]: inactive
- pKi [2]: 7.86
- pKi [4]: 7.18
- Time [10]: 69 min
- Ratio Ki [5]: 390
- Activity [6]: inactive
- pKi [7]: 9.77
- Ratio Ki [8]: 82
- Time [11]: 174 min
- Activity [12]: 40%
- Emax [9]: 22.2%

SMILES: O=C(Cc1cnc[nH]1)N[C@H]1CC[C@@]2(O)[C@H]3Cc4ccc(O)c5c4[C@@]2(CCN3CC2CC2)[C@H]1O5
- Activity [1]: inactive
- pKi [2]: 8.45
- pEC50 [3]: 8.44
- pKi [4]: 7.10
- Ratio Ki [5]: 59
- Activity [6]: inactive
- pKi [7]: 8.87
- Ratio Ki [8]: 3
- Emax [9]: 21%

SMILES: O=C(Cc1cn[nH]c1)N[C@H]1CC[C@@]2(O)[C@H]3Cc4ccc(O)c5c4[C@@]2(CCN3CC2CC2)[C@H]1O5
- Activity [1]: inactive
- pKi [2]: 6.98
- pEC50 [3]: 8.09
- pKi [4]: 5.46
- Time [10]: 70 min
- Ratio Ki [5]: 3920
- Activity [6]: inactive
- pKi [7]: 9.06
- Ratio Ki [8]: 118
- Time [11]: 172 min
- Activity [12]: 39%
- Emax [9]: 28.4%

SMILES: O=C(N[C@H]1CC[C@@]2(O)[C@H]3Cc4ccc(O)c5c4[C@@]2(CCN3CC2CC2)[C@H]1O5)c1cc[nH]n1
- Activity [1]: inactive
- pKi [2]: 8.98
- pEC50 [3]: 8.63
- pKi [4]: 7.67
- Ratio Ki [5]: 35
- Activity [6]: inactive
- pKi [7]: 9.21
- Ratio Ki [8]: 2
- Emax [9]: 19.6%

SMILES: O=C(N[C@H]1CC[C@@]2(O)[C@H]3Cc4ccc(O)c5c4[C@@]2(CCN3CC2CC2)[C@H]1O5)c1cnc[nH]1
- Activity [1]: inactive
- pKi [2]: 8.56
- pEC50 [3]: 8.35
- pKi [4]: 7.49
- Ratio Ki [5]: 29
- Activity [6]: inactive
- pKi [7]: 8.95
- Ratio Ki [8]: 2
- Emax [9]: 20.7%

SMILES: O=C(CCc1cc[nH]n1)N[C@@H]1CC[C@@]2(O)[C@H]3Cc4ccc(O)c5c4[C@@]2(CCN3CC2CC2)[C@H]1O5
- Activity [1]: inactive
- pKi [2]: 8.70
- pEC50 [3]: 8.56
- pKi [4]: 7.37
- Ratio Ki [5]: 202
- Activity [6]: inactive
- pKi [7]: 9.68
- Ratio Ki [8]: 10
- Emax [9]: 13.2%

SMILES: O=C(Cc1ncc[nH]1)N[C@@H]1CC[C@@]2(O)[C@H]3Cc4ccc(O)c5c4[C@@]2(CCN3CC2CC2)[C@H]1O5
- Activity [1]: inactive
- pKi [2]: 8.29
- pEC50 [3]: 8.68
- pKi [4]: 7.05
- Ratio Ki [5]: 188
- Activity [6]: inactive
- pKi [7]: 9.32
- Ratio Ki [8]: 11
- Emax [9]: 23.5%

SMILES: O=C(CCc1ncc[nH]1)N[C@@H]1CC[C@@]2(O)[C@H]3Cc4ccc(O)c5c4[C@@]2(CCN3CC2CC2)[C@H]1O5
- Activity [1]: inactive
- pKi [2]: 9.24
- pEC50 [3]: 8.91
- pKi [4]: 7.25
- Ratio Ki [5]: 99
- Activity [6]: inactive
- pKi [7]: 9.24
- Ratio Ki [8]: 1
- Emax [9]: 17.7%

SMILES: O=C(CCc1ncc[nH]1)N[C@H]1CC[C@@]2(O)[C@H]3Cc4ccc(O)c5c4[C@@]2(CCN3CC2CC2)[C@H]1O5
- Activity [1]: inactive
- pKi [2]: 9.10
- pEC50 [3]: 8.37
- pKi [4]: 8.40
- Ratio Ki [5]: 6
- Activity [6]: inactive
- pKi [7]: 9.16
- Ratio Ki [8]: 1
- Emax [9]: 21.7%

SMILES: O=C(CCc1cn[nH]c1)N[C@H]1CC[C@@]2(O)[C@H]3Cc4ccc(O)c5c4[C@@]2(CCN3CC2CC2)[C@H]1O5
- Activity [1]: inactive
- pKi [2]: 7.40
- pEC50 [3]: 7.91
- pKi [4]: 7.04
- Ratio Ki [5]: 83
- Activity [6]: inactive
- pKi [7]: 8.96
- Ratio Ki [8]: 36
- Emax [9]: 14.2%

SMILES: O=C(N[C@@H]1CC[C@@]2(O)[C@H]3Cc4ccc(O)c5c4[C@@]2(CCN3CC2CC2)[C@H]1O5)c1cn[nH]c1
- Activity [1]: inactive
- pKi [2]: 8.60
- pEC50 [3]: 8.75
- pKi [4]: 7.33
- Ratio Ki [5]: 72
- Activity [6]: inactive
- pKi [7]: 9.19
- Ratio Ki [8]: 4
- Emax [9]: 16.3%

SMILES: O=C(N[C@@H]1CC[C@@]2(O)[C@H]3Cc4ccc(O)c5c4[C@@]2(CCN3CC2CC2)[C@H]1O5)c1cc[nH]n1
- Activity [1]: inactive
- pKi [2]: 9.02
- pEC50 [3]: 8.74
- pKi [4]: 7.84
- Ratio Ki [5]: 52
- Activity [6]: inactive
- pKi [7]: 9.55
- Ratio Ki [8]: 3
- Emax [9]: 10.9%

SMILES: O=C(CCc1cnc[nH]1)N[C@H]1CC[C@@]2(O)[C@H]3Cc4ccc(O)c5c4[C@@]2(CCN3CC2CC2)[C@H]1O5
- Activity [1]: inactive
- pKi [2]: 8.92
- pEC50 [3]: 8.02
- pKi [4]: 7.67
- Ratio Ki [5]: 106
- Activity [6]: inactive
- pKi [7]: 9.70
- Ratio Ki [8]: 6
- Emax [9]: 25.4%

SMILES: O=C(Cc1cc[nH]n1)N[C@@H]1CC[C@@]2(O)[C@H]3Cc4ccc(O)c5c4[C@@]2(CCN3CC2CC2)[C@H]1O5
- Activity [1]: inactive
- pKi [2]: 8.30
- pEC50 [3]: 8.60
- pKi [4]: 7.43
- Ratio Ki [5]: 186
- MPE [6]: 39.3%
- pKi [7]: 9.70
- Ratio Ki [8]: 26
- Emax [9]: 20.4%

SMILES: O=C(CCc1cnc[nH]1)N[C@@H]1CC[C@@]2(O)[C@H]3Cc4ccc(O)c5c4[C@@]2(CCN3CC2CC2)[C@H]1O5
- Activity [1]: inactive
- pKi [2]: 8.74
- pEC50 [3]: 8.50
- pKi [4]: 7.45
- Ratio Ki [5]: 60
- Activity [6]: inactive
- pKi [7]: 9.22
- Ratio Ki [8]: 3
- Emax [9]: 15.7%

SMILES: O=C(N[C@H]1CC[C@@]2(O)[C@H]3Cc4ccc(O)c5c4[C@@]2(CCN3CC2CC2)[C@H]1O5)c1cn[nH]c1
- Activity [1]: inactive
- pKi [2]: 8.33
- pEC50 [3]: 8.91
- pKi [4]: 7.43
- Ratio Ki [5]: 64
- Activity [6]: inactive
- pKi [7]: 9.23
- Ratio Ki [8]: 8
- Emax [9]: 23.1%
